≈ marks a conversion by molar mass, not a printed value. A value given as a limit tells only on which side of the number the result lay.

A short description of series [1]: Solubility of the compound in PBS. In kind it is physicochemical.
Series [2] deals with A-375. Briefly: Antiproliferative activity against human A375 cells assessed as reduction in cell viability measured after 48 hrs by MTT assay. The series is classed as functional, cell-based. As to conditions: a-375.
Series [3] has as its system HCT-116. The series can be described thus: Antiproliferative activity against human HCT116 cells assessed as reduction in cell viability measured after 48 hrs by MTT assay. In kind it is functional, cell-based. As to conditions: hct-116.
Series [4] has as its system HeLa. The series can be described thus: Antiproliferative activity against human HeLa cells assessed as reduction in cell viability measured after 48 hrs by MTT assay. In kind it is functional, cell-based. To be noted: hela.
Series [5] deals with A549. The series can be described thus: Antiproliferative activity against human A549 cells assessed as reduction in cell viability measured after 48 hrs by MTT assay. The series is classed as functional, cell-based. As to conditions: a549.
The test system of series [6] is MCF7. The series can be described thus: Antiproliferative activity against human MCF7 cells assessed as reduction in cell viability measured after 48 hrs by MTT assay. As to conditions: mcf7. In kind it is functional, cell-based.
In series [7] the test system is Raji. Briefly: Antiproliferative activity against human Raji cells assessed as reduction in cell viability measured after 48 hrs by MTT assay. In kind it is functional, cell-based. To be noted: raji.
Series [8] deals with K562. Briefly: Antiproliferative activity against human K562 cells assessed as reduction in cell viability measured after 48 hrs by MTT assay. In kind it is functional, cell-based. As to conditions: k562.
For series [9], the system named is NAMALVA. The series can be described thus: Antiproliferative activity against human NAMALWA cells assessed as reduction in cell viability measured after 48 hrs by MTT assay. The series is classed as functional, cell-based. To be noted: namalva.
Series [10] concerns Raji. Briefly: Induction of apoptosis in human Raji cells assessed as live cells at 0.25 uM measured after 48 hrs by Annexin V-FITC staining based flow cytometry (reference value: 96.46 to 96.71 %). In kind it is functional.
In series [11] the test system is Raji. Briefly: Induction of apoptosis in human Raji cells assessed as early apoptotic cells at 0.25 uM measured after 48 hrs by Annexin V-FITC staining based flow cytometry (reference value: 2.12 to 2.15 %). The series is classed as functional.
Series [12] concerns Raji. The series can be described thus: Induction of apoptosis in human Raji cells assessed as necrotic cells at 0.25 uM measured after 48 hrs by Annexin V-FITC staining based flow cytometry (reference value: 0.12 to 0.15 %). In kind it is functional.
For series [13], the system named is Raji. Briefly: Induction of apoptosis in human Raji cells assessed as live cells at 0.5 uM measured after 48 hrs by Annexin V-FITC staining based flow cytometry (reference value: 96.46 to 96.71 %). In kind it is functional.
In series [14] the test system is Raji. The series can be described thus: Induction of apoptosis in human Raji cells assessed as early apoptotic cells at 0.5 uM measured after 48 hrs by Annexin V-FITC staining based flow cytometry (reference value: 2.12 to 2.15 %). The series is classed as functional.
In series [15] the test system is Raji. The series can be described thus: Induction of apoptosis in human Raji cells assessed as necrotic cells at 0.5 uM measured after 48 hrs by Annexin V-FITC staining based flow cytometry (reference value: 0.12 to 0.15 %). In kind it is functional.
Series [16] deals with Raji. Briefly: Induction of apoptosis in human Raji cells assessed as live cells at 1 uM measured after 48 hrs by Annexin V-FITC staining based flow cytometry (reference value: 96.46 to 96.71 %). In kind it is functional.
In series [17] the test system is Raji. The series can be described thus: Induction of apoptosis in human Raji cells assessed as early apoptotic cells at 1 uM measured after 48 hrs by Annexin V-FITC staining based flow cytometry (reference value: 2.12 to 2.15 %). In kind it is functional.
Series [18] has as its system Raji. The series can be described thus: Induction of apoptosis in human Raji cells assessed as necrotic cells at 1 uM measured after 48 hrs by Annexin V-FITC staining based flow cytometry (reference value: 0.12 to 0.15 %). The series is classed as functional.
Series [19] is described as follows: Stability of the compound in pH 1 to 7.4 buffer assessed as decrease in compound concentration at 0.01 mg/ml measured up to 24 hrs by LC-MS analysis. To be noted: read-out: Drug degradation. The series is classed as physicochemical. In short, it runs like this: (§1)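 Compound at 0.01 mg/mL final in buffer containing 10% acetonitrile at pH 1.0, 4.5, 6.6, 7.4 or 9.0. Held at 37 °C, sampled at 0, 2, 4, 6, 8, 10, 12 and 24 h. Remaining compound by LC-MS.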

Series [20] in a line: Stability of the compound in pH 9 buffer assessed as decrease in compound concentration at 0.01 mg/ml measured up to 24 hrs by LC-MS analysis. The series is classed as physicochemical. As to conditions: read-out: Drug degradation. In short, it runs like this:
as §1

The subject of series [21] is Raji. The series can be described thus: Antitumor activity against human Raji cells xenografted in NOD-SCID nude mouse assessed as tumor growth inhibition at 10 mg/kg/day, po administered 6 days a week for 3 weeks relative to control. In kind it is functional. In short, it runs like this:
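Nude mice given 1 × 10^7 Raji cells s.c. in serum-free medium plus basement membrane matrix. Randomized at 100–200 mm3 tumour volume (n = 6 per group). Oral dosing 6 days/week for 3 weeks. Vehicles: 30 mg/kg/d in 5% NMP/95% PEG400, 10 mg/kg/d in 30% PEG300/70% saline. Volume = ab²/2 every 3 days. TGI from treated vs control volume change, initial to final day.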

Series [22] can be described thus: Toxicity in NOD-SCID nude mouse xenografted with human Raji cells assessed as body weight loss at 30 mg/kg/day, po administered 6 days a week for 3 weeks and measured every 3 days during compound dosing. In kind it is organism-based. As to conditions: in vivo, 10 mg/kg, in the assay text read “10 mg/kg/day” for “30 mg/kg/day”.
The nature of series [23]: Toxicity in NOD-SCID nude mouse xenografted with human Raji cells assessed as induction of liver damage at 10 mg/kg/day, po administered 6 days a week for 3 weeks and measured post last dose by H and E staining based light microscopic analysis. To be noted: in vivo.

In series [1], `Cc1c(-c2ccc(-c3ccccc3F)cc2)nc2ccc(F)cc2c1C(=O)O` [BREQUINAR] registered a solubility of 75.2 µg/mL (≈ 200 µM). In addition, the IC50 in series [2] is 0.59 µM; in series [3] it was 4.12 µM; in [4], more than 10 µM; in series [5] it was 4.1 µM; in series [6] it was more than 10 µM; in series [7], 2.29 µM. The results for the IC50 in [8] and in [9] were 0.54 µM and more than 10 µM, respectively. The Activity in series [10] is given as 93.68%; in [11] it was 2.42%; in series [12], 0.27%; in series [13] it was 91.85%; in series [14], 3.56%; in series [15], 0.27%. The Activity is listed as 92.06% in series [16]; 2.48% in [17]; 0.41% in [18]; “Toxic” in series [22]; “Toxic” in [23]. The results for the degraded at 24 h, 0.01 mg/ml in series [19] and in [20] were 6.3 to 12.1% and 75.4%, respectively. The TGI in [21] is 74%.

For the origin of these results see ChEMBL document CHEMBL4616673 (J Med Chem, 2020).
